Values belong to the molecule of their own block, whether it stands above or below them.
Columns and labels:
[1] = Antiproliferative activity against human NPC-TW01 cells after 72 hrs by MTT assay; format: functional; details: NPC-TW01, 72 h
Procedure, shortened: (§1)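 Cells were exposed to a range of concentrations for 72 h. Compounds came from 20 mM stocks in 100% DMSO. Cells were then given MEM with 0.4 mg/mL MTT for 2 h, and formazan was read at 570 nm. GI50 was taken from percentage conversion relative to mock-treated controls and reported as mean SD of three independent experiments.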

NCI-H661 = assay: Antiproliferative activity against human NCI-H661 cells after 72 hrs by MTT assay; format: functional; details: NCI-H661, 72 h; procedure, shortened: as §1
MT2 = assay: Antiproliferative activity against human MT2 cells after 72 hrs by MTT assay; format: functional; details: MT2, 72 h; procedure, shortened: as §1
[2] = Cell cycle arrest in human NPC-TW01 cells assessed as accumulation at sub-G1 phase at 60 uM after 72 hrs by flow cytometry; format: functional, cell-based
Procedure, shortened: (§2)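 Time course in exponentially growing cells at two concentrations, sampled at the indicated times. Controls were kept in complete medium with 0.3% DMSO for the same periods. Cells were fixed, RNase-treated and stained. DNA content was read on a FACScan flow cytometer, and the percentage of cells in sub-G1, G0/G1, S and G2/M was determined.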

[3] = Cell cycle arrest in human NPC-TW01 cells assessed as accumulation at G2/M phase at 30 uM after 72 hrs by flow cytometry; format: functional, cell-based; procedure, shortened: as §2
[4] = Cell cycle arrest in human NPC-TW01 cells assessed as accumulation at G2/M phase at 30 uM after 24 hrs by flow cytometry; format: functional, cell-based; procedure, shortened: as §2
[5] = Cell cycle arrest in human NPC-TW01 cells assessed as accumulation at G0/G1 phase at 60 uM after 72 hrs by flow cytometry; format: functional, cell-based; procedure, shortened: as §2
[6] = Cell cycle arrest in human NPC-TW01 cells assessed as accumulation at G2/M phase at 30 uM after 96 hrs by flow cytometry; format: functional, cell-based; procedure, shortened: as §2
[7] = Cell cycle arrest in human NPC-TW01 cells assessed as accumulation at G2/M phase at 10.5 uM after 72 hrs by flow cytometry; format: functional, cell-based
Procedure, shortened: (§3)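 Exponentially growing cells were treated for 72 h. Controls received complete medium with 0.5% DMSO for 72 h. Cells were fixed, incubated with RNase and stained. DNA content was measured on a FACScan flow cytometer, and the percentage of cells in each cell-cycle phase was determined.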

[8] = Cell cycle arrest in human NPC-TW01 cells assessed as accumulation at sub-G1 phase at 60 uM after 48 hrs by flow cytometry; format: functional, cell-based; procedure, shortened: as §2
[9] = Cell cycle arrest in human NPC-TW01 cells assessed as accumulation at S phase at 60 uM after 48 hrs by flow cytometry; format: functional, cell-based; procedure, shortened: as §2
[10] = Cell cycle arrest in human NPC-TW01 cells assessed as accumulation at sub-G1 phase at 30 uM after 48 hrs by flow cytometry; format: functional, cell-based; procedure, shortened: as §2
[11] = Cell cycle arrest in human NPC-TW01 cells assessed as accumulation at sub-G1 phase at 10.5 uM after 72 hrs by flow cytometry; format: functional, cell-based; procedure, shortened: as §3
[12] = Cell cycle arrest in human NPC-TW01 cells assessed as accumulation at S phase at 60 uM after 96 hrs by flow cytometry; format: functional, cell-based; procedure, shortened: as §2
[13] = Cell cycle arrest in human NPC-TW01 cells assessed as accumulation at S phase at 10.5 uM after 72 hrs by flow cytometry; format: functional, cell-based; procedure, shortened: as §3
[14] = Cell cycle arrest in human NPC-TW01 cells assessed as accumulation at G2/M phase at 30 uM after 48 hrs by flow cytometry; format: functional, cell-based; procedure, shortened: as §2
[15] = Cell cycle arrest in human NPC-TW01 cells assessed as accumulation at G0/G1 phase at 60 uM after 96 hrs by flow cytometry; format: functional, cell-based; procedure, shortened: as §2
[16] = Cell cycle arrest in human NPC-TW01 cells assessed as accumulation at sub-G1 phase at 60 uM after 24 hrs by flow cytometry; format: functional, cell-based; procedure, shortened: as §2
[17] = Cell cycle arrest in human NPC-TW01 cells assessed as accumulation at G0/G1 phase at 60 uM after 24 hrs by flow cytometry; format: functional, cell-based; procedure, shortened: as §2
[18] = Cell cycle arrest in human NPC-TW01 cells assessed as accumulation at sub-G1 phase at 30 uM after 96 hrs by flow cytometry; format: functional, cell-based; procedure, shortened: as §2
[19] = Cell cycle arrest in human NPC-TW01 cells assessed as accumulation at G0/G1 phase at 30 uM after 24 hrs by flow cytometry; format: functional, cell-based; procedure, shortened: as §2
[20] = Cell cycle arrest in human NPC-TW01 cells assessed as accumulation at G0/G1 phase at 30 uM after 96 hrs by flow cytometry; format: functional, cell-based; procedure, shortened: as §2
[21] = Cell cycle arrest in human NPC-TW01 cells assessed as accumulation at sub-G1 phase at 60 uM after 96 hrs by flow cytometry; format: functional, cell-based; procedure, shortened: as §2
[22] = Cell cycle arrest in human NPC-TW01 cells assessed as accumulation at G2/M phase at 60 uM after 72 hrs by flow cytometry; format: functional, cell-based; procedure, shortened: as §2
[23] = Cell cycle arrest in human NPC-TW01 cells assessed as accumulation at S phase at 30 uM after 24 hrs by flow cytometry; format: functional, cell-based; procedure, shortened: as §2
[24] = Cell cycle arrest in human NPC-TW01 cells assessed as accumulation at sub-G1 phase at 30 uM after 72 hrs by flow cytometry; format: functional, cell-based; procedure, shortened: as §2
[25] = Cell cycle arrest in human NPC-TW01 cells assessed as accumulation at S phase at 30 uM after 72 hrs by flow cytometry; format: functional, cell-based; procedure, shortened: as §2
[26] = Cell cycle arrest in human NPC-TW01 cells assessed as accumulation at G2/M phase at 60 uM after 96 hrs by flow cytometry; format: functional, cell-based; procedure, shortened: as §2
[27] = Cell cycle arrest in human NPC-TW01 cells assessed as accumulation at G0/G1 phase at 60 uM after 48 hrs by flow cytometry; format: functional, cell-based; procedure, shortened: as §2
[28] = Cell cycle arrest in human NPC-TW01 cells assessed as accumulation at S phase at 30 uM after 96 hrs by flow cytometry; format: functional, cell-based; procedure, shortened: as §2
[29] = Cell cycle arrest in human NPC-TW01 cells assessed as accumulation at S phase at 60 uM after 72 hrs by flow cytometry; format: functional, cell-based; procedure, shortened: as §2
[30] = Cell cycle arrest in human NPC-TW01 cells assessed as accumulation at G2/M phase at 60 uM after 24 hrs by flow cytometry; format: functional, cell-based; procedure, shortened: as §2
[31] = Cell cycle arrest in human NPC-TW01 cells assessed as accumulation at S phase at 60 uM after 24 hrs by flow cytometry; format: functional, cell-based; procedure, shortened: as §2
[32] = Cell cycle arrest in human NPC-TW01 cells assessed as accumulation at sub-G1 phase at 30 uM after 24 hrs by flow cytometry; format: functional, cell-based; procedure, shortened: as §2
[33] = Cell cycle arrest in human NPC-TW01 cells assessed as accumulation at G2/M phase at 60 uM after 48 hrs by flow cytometry; format: functional, cell-based; procedure, shortened: as §2
[34] = Cell cycle arrest in human NPC-TW01 cells assessed as accumulation at G0/G1 phase at 30 uM after 72 hrs by flow cytometry; format: functional, cell-based; procedure, shortened: as §2
[35] = Cell cycle arrest in human NPC-TW01 cells assessed as accumulation at G0/G1 phase at 30 uM after 48 hrs by flow cytometry; format: functional, cell-based; procedure, shortened: as §2
[36] = Cell cycle arrest in human NPC-TW01 cells assessed as accumulation at S phase at 30 uM after 48 hrs by flow cytometry; format: functional, cell-based; procedure, shortened: as §2
[37] = Cell cycle arrest in human NPC-TW01 cells assessed as accumulation at sub-G1 phase at 48.0 uM after 72 hrs by flow cytometry; format: functional, cell-based; procedure, shortened: as §3
[38] = Cell cycle arrest in human NPC-TW01 cells assessed as accumulation at S phase at 48.0 uM after 72 hrs by flow cytometry; format: functional, cell-based; procedure, shortened: as §3
[39] = Cell cycle arrest in human NPC-TW01 cells assessed as accumulation at G0/G1 phase at 48.0 uM after 72 hrs by flow cytometry; format: functional, cell-based; procedure, shortened: as §3
[40] = Cell cycle arrest in human NPC-TW01 cells assessed as accumulation at G2/M phase at 48.0 uM after 72 hrs by flow cytometry; format: functional, cell-based; procedure, shortened: as §3
[41] = Cell cycle arrest in human NPC-TW01 cells assessed as accumulation at S phase at 6.0 uM after 72 hrs by flow cytometry; format: functional, cell-based; procedure, shortened: as §3
[42] = Cell cycle arrest in human NPC-TW01 cells assessed as accumulation at G2/M phase at 6.0 uM after 72 hrs by flow cytometry; format: functional, cell-based; procedure, shortened: as §3
[43] = Cell cycle arrest in human NPC-TW01 cells assessed as accumulation at sub-G1 phase at 6.0 uM after 72 hrs by flow cytometry; format: functional, cell-based; procedure, shortened: as §3
[44] = Cell cycle arrest in human NPC-TW01 cells assessed as accumulation at G0/G1 phase at 6.0 uM after 72 hrs by flow cytometry; format: functional, cell-based; procedure, shortened: as §3

SMILES: O=C(COc1c(-c2ccccc2)oc2ccccc2c1=O)Nc1ccc2ccccc2c1
GI50 [1]: 6.52 µM | GI50 (NCI-H661): 6.5 µM | GI50 (MT2): > 10 µM

SMILES: O=C(COc1ccc2oc(-c3ccccc3)cc(=O)c2c1)Nc1ccc(F)cc1
Activity [2]: 4.5% | Activity [3]: 9.47% | Activity [4]: 17% | Activity [5]: 73.7% | Activity [6]: 8.6% | Activity [7]: 5.2% | Activity [8]: 2.87% | Activity [9]: 18.4% | Activity [10]: 2.59% | Activity [11]: 4% | Activity [12]: 12.8% | Activity [13]: 13.6% | Activity [14]: 13.4% | Activity [15]: 66.7% | Activity [16]: 2.27% | Activity [17]: 51.5% | Activity [18]: 5.62% | Activity [19]: 52% | Activity [20]: 70.7% | Activity [21]: 12.7% | Activity [22]: 6.64% | Activity [23]: 27.6% | Activity [24]: 4.79% | Activity [25]: 14.7% | GI50 [1]: 0.74 µM | Activity [26]: 7.78% | Activity [27]: 68.3% | GI50 (NCI-H661): 1.47 µM | Activity [28]: 15.1% | Activity [29]: 15.7% | Activity [30]: 19.8% | Activity [31]: 26.4% | GI50 (MT2): 0.47 µM | Activity [32]: 3.45% | Activity [33]: 10.5% | Activity [34]: 71% | Activity [35]: 59.8% | Activity [36]: 24.2%

SMILES: COc1ccc(/C(COc2ccc3oc(-c4ccccc4)cc(=O)c3c2)=N/O)cc1
Activity [37]: 1.2% | Activity [38]: 27.5% | Activity [39]: 0.5% | Activity [40]: 70.8%

SMILES: COc1ccc(NC(=O)COc2c(-c3ccccc3)oc3ccccc3c2=O)cc1
GI50 [1]: 5.48 µM | GI50 (NCI-H661): 6.74 µM | GI50 (MT2): > 10 µM

SMILES: O=C(COc1ccc2c(=O)c(-c3ccccc3)coc2c1)Nc1ccc(-c2ccccc2)cc1
GI50 [1]: 1.75 µM | GI50 (NCI-H661): > 10 µM | GI50 (MT2): > 10 µM

SMILES: O=c1cc(-c2ccccc2)oc2ccc(OC/C(=N\O)c3ccc(F)cc3)cc12
Activity [41]: 33.2% | Activity [42]: 42.8% | Activity [43]: 1.7% | Activity [44]: 22.3%

SMILES: COc1ccc(NC(=O)COc2ccc3c(=O)c(-c4ccccc4)coc3c2)cc1
GI50 [1]: 6.7 µM | GI50 (NCI-H661): 9.53 µM | GI50 (MT2): 4.55 µM

More lines, main results first:

GI50 (NCI-H661): > 10 µM
SMILES: O=C(COc1c(-c2ccccc2)oc2ccccc2c1=O)Nc1ccccc1
GI50 [1]: > 10 µM | GI50 (MT2): 6.72 µM

GI50 (NCI-H661): 5.77 µM
SMILES: O=C(COc1ccc2c(=O)cc(-c3ccccc3)oc2c1)Nc1ccc(F)cc1
GI50 [1]: > 10 µM | GI50 (MT2): 6.41 µM

GI50 (NCI-H661): > 10 µM
SMILES: O=C(COc1c(-c2ccccc2)oc2ccccc2c1=O)Nc1ccc(-c2ccccc2)cc1
GI50 [1]: > 10 µM | GI50 (MT2): > 10 µM

GI50 (NCI-H661): > 10 µM
SMILES: O=C(COc1ccc2c(=O)cc(-c3ccccc3)oc2c1)Nc1ccccc1
GI50 [1]: > 10 µM | GI50 (MT2): > 10 µM

Source: ChEMBL document CHEMBL1156563, “Synthesis and antiproliferative evaluation of amide-containing flavone and isoflavone derivatives” (Bioorg Med Chem, 2008)
